Measurements pooled from the literature.
Compare with care: the assays were run in different laboratories.
MAOB: Amine oxidase [flavin-containing] B (MAOB, Homo sapiens, UniProt P27338)
HCK: Tyrosine-protein kinase HCK (HCK, Homo sapiens, UniProt P08631)

target	effect on	action	technique	concentration	endpoint	value	SMILES
MAOB	enzyme activity	inhibitor	–	1 µM	inhibition	87%	O=C(Nc1ccc(Cl)c(F)c1)c1ccc2c(c1)C(=O)NC2=O
Serine/threonine-protein kinase NLK (NLK, Homo sapiens, UniProt Q9UBE8)	binding	–	competition with immobilised ligand	0.5 µM	remaining binding	92%	CCCCC(=O)Nc1ccc(-c2ccc3ncn(CCC)c(=O)c3c2)cn1
HCK	binding	–	–	1 µM	remaining binding	108%	COc1ccc2oc(-c3ccc4nc(N)oc4c3)c/c(=N\c3ccccc3NC(=O)CCN)c2c1
Histamine H1 receptor (HRH1, Homo sapiens, UniProt P35367)	cell-free assay	–	–	10 µM	inhibition	17%	Cc1cc(F)cc2c(CCC(=O)N[C@@H]3C(=O)NC[C@H]3O)c(-c3ccc(F)cc3)[nH]c12
Receptor-interacting serine/threonine-protein kinase 3 (RIPK3, Homo sapiens, UniProt Q9Y572)	enzyme activity	inhibitor	ADP detection	20 µM	activity vs control	110%	CC(=O)ON=C1C=CC(=C(C#N)c2ccccc2)C=C1
MAOB	enzyme activity	inhibitor	–	1 µM	inhibition	87.2%	C#CCN[C@@H]1CCc2ccccc21
Lactoylglutathione lyase (GLO1, Homo sapiens, UniProt Q04760)	enzyme activity	inhibitor	–	1 µM	inhibition	13.6%	O=C(N[C@@H](CSCc1nc2cc([N+](=O)[O-])ccc2[nH]1)C(=O)NO)c1ccccc1
NUAK family SNF1-like kinase 2 (NUAK2, Homo sapiens, UniProt Q9H093)	binding	–	competition with immobilised ligand	1 µM	remaining binding	45%	C[C@]1(O)CCCN(c2nc(Nc3ccc(S(=O)(=O)N[C@H]4CC[C@H](CN5CCN(c6ccc(C7CCC(=O)NC7=O)cc6F)CC5)CC4)cc3F)ncc2C(F)(F)F)C1 (some centres unmarked)
MAOB	enzyme activity	inhibitor	–	1 µM	inhibition	97.3%	O=C(Nc1ccc(F)c(Br)c1)c1ccc2c(c1)C(=O)NC2=O
GUK1 (Homo sapiens, UniProt Q16774)	enzyme activity	substrate	–	–	Km	14.9 µM	Nc1nc2c(ncn2[C@@H]2O[C@H](COP(=O)(O)O)[C@@H](O)[C@H]2O)c(=O)[nH]1
Beta-1 adrenergic receptor (ADRB1, Homo sapiens, UniProt P08588)	ligand displacement	–	radioligand	10 µM	inhibition	< 50%	NC/C(=C\F)COc1cccc(Cn2c(=S)[nH]c(=O)c3[nH]cnc32)c1
MAOB	enzyme activity	inhibitor	–	1 µM	inhibition	< 5%	COc1cccc(NC(=O)c2ccc3c(c2)C(=O)NC3=O)c1
HCK	binding	–	–	0.1 µM	remaining binding	100%	C1=C/COCc2cc(ccc2OCCN2CCCC2)Nc2nccc(n2)-c2cccc(c2)COC/1
Dual specificity tyrosine-phosphorylation-regulated kinase 4 (DYRK4, Homo sapiens, UniProt Q9NR20)	enzyme activity	inhibitor	–	0.2 µM	inhibition	4.78%	C#Cc1cc(-c2cc(Nc3nc(N[C@@H](C)c4ccc(F)cn4)ncc3Cl)n[nH]2)ccc1C=O
